Data from ChEMBL document CHEMBL4689842, “EUbOPEN Chemogenomics Library wave 1” (2021).

Test system: HEK-293T
Test: Multiplex assay against HEK293T;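 as to Population Tubulin-Different-Phenotype (%): share of the cells with healthy nuclei that show this phenotype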
Type: toxicity, cell-based
Settings: human
Summary of the method: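 Cells stained live at seeding with Hoechst33342, BioTracker Green Microtubule Cytoskeleton Dye, MitoTracker Red and Annexin V Alexa Fluor 680 were imaged on a CQ1 microscope at 37°C and 5% CO2 after compound addition. Their classification by CellPathfinder machine-learning gating ran from Hoechst high-intensity objects versus normal cells, to healthy, pyknosed or fragmented nuclei among normal cells, to mitotic or apoptotic among pyknosed cells. Tubulin, mitochondrial-mass and membrane-permeability phenotypes are per cents of healthy-nucleus cells.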

[1] = 12 h, 1 µM, compound concentration 1 uM, replicate 1
[2] = 12 h, 1 µM, compound concentration 1 uM, replicate 2
[3] = 12 h, 10 µM, compound concentration 10 uM, replicate 1
[4] = 12 h, 10 µM, compound concentration 10 uM, replicate 2
[5] = 24 h, 1 µM, compound concentration 1 uM, replicate 1
[6] = 24 h, 1 µM, compound concentration 1 uM, replicate 2
[7] = 24 h, 10 µM, compound concentration 10 uM, replicate 1
[8] = 24 h, 10 µM, compound concentration 10 uM, replicate 2
[9] = 48 h, 1 µM, compound concentration 1 uM, replicate 1
[10] = 48 h, 1 µM, compound concentration 1 uM, replicate 2
[11] = 48 h, 10 µM, compound concentration 10 uM, replicate 1
[12] = 48 h, 10 µM, compound concentration 10 uM, replicate 2

With `CC(/C=C1\SC(=S)N(CCCC(=O)Nc2ccc(C(=O)O)c(O)c2)C1=O)=C\c1ccccc1` the “Population Apoptotic (%)” value [1] was 38%, the “Population Fragmented Nuclei (%)” value [1] was 11% and the “Population Healthy Nuclei (%)” value [1] was 34%. For the same molecule, the “Population Hoechst High Intensity Objects (%)” value [1] was 9%, the “Population Membrane Permeable-Phenotype (%)” value [1] was 3% and the “Population Mitochondria Different-Phenotype (%)” value [1] was 68%. The “Population Mitotic Cells (%)” value [1] was 61%, the “Population Normal (%)” value [1] was 90% and the “Population Pyknosed Nuclei (%)” value [1] was 53%. For the same molecule, the “Population Tubulin-Different-Phenotype (%)” value [1] was 34%, the “Total Cell Count” value [1] was 251 and the “Population Apoptotic (%)” value [2] was 5%. For the same molecule, the “Population Fragmented Nuclei (%)” value [2] was 2%, the “Population Healthy Nuclei (%)” value [2] was 44% and the “Population Hoechst High Intensity Objects (%)” value [2] was 2%. The “Population Membrane Permeable-Phenotype (%)” value [2] was 9%, the “Population Mitochondria Different-Phenotype (%)” value [2] was 20% and the “Population Mitotic Cells (%)” value [2] was 94%. The “Population Normal (%)” value [2] was 97%, the “Population Pyknosed Nuclei (%)” value [2] was 52% and the “Population Tubulin-Different-Phenotype (%)” value [2] was 21%. The “Total Cell Count” value [2] was 242, the “Population Apoptotic (%)” value [3] was 40% and the “Population Fragmented Nuclei (%)” value [3] was 10%. The “Population Healthy Nuclei (%)” value [3] was 35%, the “Population Hoechst High Intensity Objects (%)” value [3] was 13% and the “Population Membrane Permeable-Phenotype (%)” value [3] was 6%. The “Population Mitochondria Different-Phenotype (%)” value [3] was 65%, the “Population Mitotic Cells (%)” value [3] was 59% and the “Population Normal (%)” value [3] was 86%. For the same molecule, the “Population Pyknosed Nuclei (%)” value [3] was 54%, the “Population Tubulin-Different-Phenotype (%)” value [3] was 34% and the “Total Cell Count” value [3] was 255. For the same molecule, the “Population Apoptotic (%)” value [4] was 8%, the “Population Fragmented Nuclei (%)” value [4] was 5% and the “Population Healthy Nuclei (%)” value [4] was 50%. The “Population Hoechst High Intensity Objects (%)” value [4] was 1%, the “Population Membrane Permeable-Phenotype (%)” value [4] was 5% and the “Population Mitochondria Different-Phenotype (%)” value [4] was 5%. For the same molecule, the “Population Mitotic Cells (%)” value [4] was 91%, the “Population Normal (%)” value [4] was 98% and the “Population Pyknosed Nuclei (%)” value [4] was 43%. The “Population Tubulin-Different-Phenotype (%)” value [4] was 8%, the “Total Cell Count” value [4] was 269 and the “Population Apoptotic (%)” value [5] was 41%. The “Population Fragmented Nuclei (%)” value [5] was 13%, the “Population Healthy Nuclei (%)” value [5] was 41% and the “Population Hoechst High Intensity Objects (%)” value [5] was 13%. The “Population Membrane Permeable-Phenotype (%)” value [5] was 1%, the “Population Mitochondria Different-Phenotype (%)” value [5] was 53% and the “Population Mitotic Cells (%)” value [5] was 58%. The “Population Normal (%)” value [5] was 86%, the “Population Pyknosed Nuclei (%)” value [5] was 45% and the “Population Tubulin-Different-Phenotype (%)” value [5] was 26%. The “Total Cell Count” value [5] was 263, the “Population Apoptotic (%)” value [6] was 16% and the “Population Fragmented Nuclei (%)” value [6] was 5%. The “Population Healthy Nuclei (%)” value [6] was 62%, the “Population Hoechst High Intensity Objects (%)” value [6] was 1% and the “Population Membrane Permeable-Phenotype (%)” value [6] was 13%. The “Population Mitochondria Different-Phenotype (%)” value [6] was 10%, the “Population Mitotic Cells (%)” value [6] was 84% and the “Population Normal (%)” value [6] was 98%. For the same molecule, the “Population Pyknosed Nuclei (%)” value [6] was 32%, the “Population Tubulin-Different-Phenotype (%)” value [6] was 30% and the “Total Cell Count” value [6] was 315. For the same molecule, the “Population Apoptotic (%)” value [7] was 41%, the “Population Fragmented Nuclei (%)” value [7] was 11% and the “Population Healthy Nuclei (%)” value [7] was 38%. The “Population Hoechst High Intensity Objects (%)” value [7] was 16%, the “Population Membrane Permeable-Phenotype (%)” value [7] was 2% and the “Population Mitochondria Different-Phenotype (%)” value [7] was 60%. The “Population Mitotic Cells (%)” value [7] was 58%, the “Population Normal (%)” value [7] was 83% and the “Population Pyknosed Nuclei (%)” value [7] was 49%. For the same molecule, the “Population Tubulin-Different-Phenotype (%)” value [7] was 50%, the “Total Cell Count” value [7] was 261 and the “Population Apoptotic (%)” value [8] was 7%. For the same molecule, the “Population Fragmented Nuclei (%)” value [8] was 2%, the “Population Healthy Nuclei (%)” value [8] was 72% and the “Population Hoechst High Intensity Objects (%)” value [8] was 1%. The “Population Membrane Permeable-Phenotype (%)” value [8] was 13%, the “Population Mitochondria Different-Phenotype (%)” value [8] was 5% and the “Population Mitotic Cells (%)” value [8] was 92%. For the same molecule, the “Population Normal (%)” value [8] was 98%, the “Population Pyknosed Nuclei (%)” value [8] was 24% and the “Population Tubulin-Different-Phenotype (%)” value [8] was 23%. The “Total Cell Count” value [8] was 356, the “Population Apoptotic (%)” value [9] was 31% and the “Population Fragmented Nuclei (%)” value [9] was 19%. The “Population Healthy Nuclei (%)” value [9] was 40%, the “Population Hoechst High Intensity Objects (%)” value [9] was 10% and the “Population Membrane Permeable-Phenotype (%)” value [9] was 4%. The “Population Mitochondria Different-Phenotype (%)” value [9] was 24%, the “Population Mitotic Cells (%)” value [9] was 68% and the “Population Normal (%)” value [9] was 89%. For the same molecule, the “Population Pyknosed Nuclei (%)” value [9] was 40%, the “Population Tubulin-Different-Phenotype (%)” value [9] was 26% and the “Total Cell Count” value [9] was 330. The “Population Apoptotic (%)” value [10] was 3%, the “Population Fragmented Nuclei (%)” value [10] was 4% and the “Population Healthy Nuclei (%)” value [10] was 83%. The “Population Hoechst High Intensity Objects (%)” value [10] was 3%, the “Population Membrane Permeable-Phenotype (%)” value [10] was 9% and the “Population Mitochondria Different-Phenotype (%)” value [10] was 3%. The “Population Mitotic Cells (%)” value [10] was 96%, the “Population Normal (%)” value [10] was 96% and the “Population Pyknosed Nuclei (%)” value [10] was 11%. For the same molecule, the “Total Cell Count” value [10] was 570, the “Population Apoptotic (%)” value [11] was 49% and the “Population Fragmented Nuclei (%)” value [11] was 17%. The “Population Healthy Nuclei (%)” value [11] was 44%, the “Population Hoechst High Intensity Objects (%)” value [11] was 12% and the “Population Membrane Permeable-Phenotype (%)” value [11] was 2%. The “Population Mitochondria Different-Phenotype (%)” value [11] was 26%, the “Population Mitotic Cells (%)” value [11] was 50% and the “Population Normal (%)” value [11] was 87%. The “Population Pyknosed Nuclei (%)” value [11] was 37%, the “Population Tubulin-Different-Phenotype (%)” value [11] was 29% and the “Total Cell Count” value [11] was 339. For the same molecule, the “Population Apoptotic (%)” value [12] was 12%, the “Population Fragmented Nuclei (%)” value [12] was 7% and the “Population Healthy Nuclei (%)” value [12] was 86%. The “Population Hoechst High Intensity Objects (%)” value [12] was 3%, the “Population Membrane Permeable-Phenotype (%)” value [12] was 9% and the “Population Mitochondria Different-Phenotype (%)” value [12] was 3%. For the same molecule, the “Population Mitotic Cells (%)” value [12] was 87%, the “Population Normal (%)” value [12] was 96% and the “Population Pyknosed Nuclei (%)” value [12] was 6%. The “Population Tubulin-Different-Phenotype (%)” value [12] was 16% and the “Total Cell Count” value [12] was 675.
